Reference: ChEMBL document CHEMBL4364339, “Systematically Mitigating the p38α Activity of Triazole-based BET Inhibitors” (ACS Med Chem Lett, 2019)
Calls of active or inactive are those of the source. No cut-off for these calls is given here.

How the values were obtained:
[1] = molecular target: T1, Bromodomain-containing protein 4 (Homo sapiens, UniProt O60885); test: Inhibition of BRD4 bromodomain 1 (unknown origin) expressed in Escherichia coli Bl21(DE3)-pRARE cells by fluorescence anisotropy
In short: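 BRD4-D1 ligand displacement read by fluorescence anisotropy, reported as IC50; mean and standard deviation of three independent trials; IC50 above 100 μM reported as >100.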

MM1.S = test: Antiproliferative activity against human MM1S cells assessed as reduction in cell viability after 69 hrs by Alamar blue assay; format: functional, cell-based
In short: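 MM.1S cell viability, read as EC50 from a nonlinear curve fit; mean ± SEM of three biological replicates, each run in three technical replicates.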

[2] = molecular target: T1, Bromodomain-containing protein 4; test: Inhibition of BRD4 bromodomain 1 in human MM1S cells assessed as decrease in c-MYC expression after 6 hrs by Western blot analysis; format: cell-based
CREB-binding protein = CREB-binding protein (Homo sapiens, UniProt Q92793); test: Binding affinity to human partial length CREBBP (R1081 to G1197 residues) expressed in bacterial expression system by BROMOscan assay
CREB-binding protein, sequence (Q92793 whole entry, the tested form may be a part): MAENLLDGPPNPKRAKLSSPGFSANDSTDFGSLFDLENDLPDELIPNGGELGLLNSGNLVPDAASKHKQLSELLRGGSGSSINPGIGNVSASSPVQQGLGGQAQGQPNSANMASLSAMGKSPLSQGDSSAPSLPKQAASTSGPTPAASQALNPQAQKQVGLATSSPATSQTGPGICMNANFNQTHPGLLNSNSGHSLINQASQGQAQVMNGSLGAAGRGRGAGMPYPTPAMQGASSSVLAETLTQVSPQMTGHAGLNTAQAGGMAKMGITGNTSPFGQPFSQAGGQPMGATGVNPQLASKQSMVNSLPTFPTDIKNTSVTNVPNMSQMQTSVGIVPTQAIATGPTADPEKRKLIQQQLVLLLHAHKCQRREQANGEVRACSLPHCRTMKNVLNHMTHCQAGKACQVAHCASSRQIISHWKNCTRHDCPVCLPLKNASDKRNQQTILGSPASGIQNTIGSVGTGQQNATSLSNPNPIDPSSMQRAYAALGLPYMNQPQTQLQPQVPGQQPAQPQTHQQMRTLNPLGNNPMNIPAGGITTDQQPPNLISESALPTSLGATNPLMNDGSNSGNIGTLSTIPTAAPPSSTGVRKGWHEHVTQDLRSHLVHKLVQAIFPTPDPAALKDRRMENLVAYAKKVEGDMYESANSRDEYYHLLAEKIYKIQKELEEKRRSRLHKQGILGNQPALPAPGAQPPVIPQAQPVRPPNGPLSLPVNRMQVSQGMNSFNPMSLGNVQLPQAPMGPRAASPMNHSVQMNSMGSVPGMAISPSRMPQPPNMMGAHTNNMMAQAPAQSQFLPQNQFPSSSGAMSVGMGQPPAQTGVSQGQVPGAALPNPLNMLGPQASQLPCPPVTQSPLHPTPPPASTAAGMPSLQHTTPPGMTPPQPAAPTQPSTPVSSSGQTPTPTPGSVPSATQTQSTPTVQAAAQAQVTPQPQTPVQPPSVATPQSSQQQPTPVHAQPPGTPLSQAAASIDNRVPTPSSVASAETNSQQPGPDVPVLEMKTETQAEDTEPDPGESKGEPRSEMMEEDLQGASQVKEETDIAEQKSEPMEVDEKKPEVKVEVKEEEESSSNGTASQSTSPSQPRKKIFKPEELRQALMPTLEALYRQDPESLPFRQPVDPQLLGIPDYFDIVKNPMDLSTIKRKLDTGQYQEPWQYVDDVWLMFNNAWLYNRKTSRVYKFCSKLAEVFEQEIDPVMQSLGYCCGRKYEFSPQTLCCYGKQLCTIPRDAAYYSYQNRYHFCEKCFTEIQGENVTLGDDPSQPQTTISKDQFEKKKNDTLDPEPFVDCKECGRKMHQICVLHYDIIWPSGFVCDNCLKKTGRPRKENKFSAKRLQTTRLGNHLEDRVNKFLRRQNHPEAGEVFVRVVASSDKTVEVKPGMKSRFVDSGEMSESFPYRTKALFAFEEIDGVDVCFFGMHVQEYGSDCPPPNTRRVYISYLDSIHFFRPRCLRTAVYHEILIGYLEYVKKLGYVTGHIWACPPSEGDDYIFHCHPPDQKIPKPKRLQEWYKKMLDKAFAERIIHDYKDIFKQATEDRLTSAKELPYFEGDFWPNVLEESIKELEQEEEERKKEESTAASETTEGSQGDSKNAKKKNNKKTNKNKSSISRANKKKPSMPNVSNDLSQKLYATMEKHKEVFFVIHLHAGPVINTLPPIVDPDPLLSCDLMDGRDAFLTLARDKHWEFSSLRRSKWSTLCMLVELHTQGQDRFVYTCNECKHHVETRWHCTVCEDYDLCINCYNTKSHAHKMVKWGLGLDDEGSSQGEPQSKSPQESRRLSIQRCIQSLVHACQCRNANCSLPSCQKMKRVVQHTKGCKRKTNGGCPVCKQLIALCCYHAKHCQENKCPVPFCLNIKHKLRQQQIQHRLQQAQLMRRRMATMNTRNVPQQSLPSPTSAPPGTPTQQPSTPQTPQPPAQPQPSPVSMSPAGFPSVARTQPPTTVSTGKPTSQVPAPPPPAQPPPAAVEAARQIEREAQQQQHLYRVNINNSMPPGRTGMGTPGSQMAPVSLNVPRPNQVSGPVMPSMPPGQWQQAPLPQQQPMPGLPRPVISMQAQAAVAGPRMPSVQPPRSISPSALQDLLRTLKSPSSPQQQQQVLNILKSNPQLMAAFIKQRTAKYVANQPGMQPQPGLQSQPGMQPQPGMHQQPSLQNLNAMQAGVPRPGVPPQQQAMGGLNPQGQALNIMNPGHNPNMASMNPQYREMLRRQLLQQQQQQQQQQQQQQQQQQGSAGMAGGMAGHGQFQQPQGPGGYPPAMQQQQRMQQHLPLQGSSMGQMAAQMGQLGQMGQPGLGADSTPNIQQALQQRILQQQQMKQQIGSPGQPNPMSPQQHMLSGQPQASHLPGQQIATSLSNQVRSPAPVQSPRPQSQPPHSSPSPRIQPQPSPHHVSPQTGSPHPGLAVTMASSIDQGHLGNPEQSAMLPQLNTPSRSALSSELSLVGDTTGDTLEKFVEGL
In short: (§1)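 Dissociation constants from BROMOscan competition binding; mean and standard error of two independent trials.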

Homo sapiens [3] = species: Homo sapiens; test: Selectivity index, ratio of Kd for human full length p38-alpha (M1 to S360 residues) expressed in bacterial cells to Kd for human partial length BRD4 bromodomain 1 long isoform (N44 to E168 residues) expressed in bacterial cells; format: cell-based
[4] = molecular target: Mitogen-activated protein kinase 14 (Homo sapiens, UniProt Q16539); test: Binding affinity to wild-type human full length p38-alpha (M1 to S360 residues) expressed in bacterial expression system by Kinomescan method
Mitogen-activated protein kinase 14, sequence (Q16539 whole entry, the tested form may be a part): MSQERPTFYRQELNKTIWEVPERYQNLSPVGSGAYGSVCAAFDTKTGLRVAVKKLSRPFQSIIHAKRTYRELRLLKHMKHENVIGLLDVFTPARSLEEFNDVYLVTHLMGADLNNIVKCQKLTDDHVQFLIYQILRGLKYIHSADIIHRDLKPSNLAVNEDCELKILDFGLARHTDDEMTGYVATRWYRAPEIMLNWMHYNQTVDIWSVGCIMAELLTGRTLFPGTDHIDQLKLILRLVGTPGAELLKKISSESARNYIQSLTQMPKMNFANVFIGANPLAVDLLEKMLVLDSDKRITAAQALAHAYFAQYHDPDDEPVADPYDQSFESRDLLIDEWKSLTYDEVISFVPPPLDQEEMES
In short: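 Kd for p38α from KINOMEscan binding; mean and standard error of two independent trials.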

[5] = molecular target: SWI/SNF-related matrix-associated actin-dependent regulator of chromatin subfamily A member 2 (Homo sapiens, UniProt P51531); test: Binding affinity to human partial length SMARCA2 (S1377 to Q1486 residues) expressed in bacterial expression system by BROMOscan assay; in short: as §1
SWI/SNF-related matrix-associated actin-dependent regulator of chromatin subfamily A member 2, sequence (P51531 whole entry, the tested form may be a part, canonical isoform): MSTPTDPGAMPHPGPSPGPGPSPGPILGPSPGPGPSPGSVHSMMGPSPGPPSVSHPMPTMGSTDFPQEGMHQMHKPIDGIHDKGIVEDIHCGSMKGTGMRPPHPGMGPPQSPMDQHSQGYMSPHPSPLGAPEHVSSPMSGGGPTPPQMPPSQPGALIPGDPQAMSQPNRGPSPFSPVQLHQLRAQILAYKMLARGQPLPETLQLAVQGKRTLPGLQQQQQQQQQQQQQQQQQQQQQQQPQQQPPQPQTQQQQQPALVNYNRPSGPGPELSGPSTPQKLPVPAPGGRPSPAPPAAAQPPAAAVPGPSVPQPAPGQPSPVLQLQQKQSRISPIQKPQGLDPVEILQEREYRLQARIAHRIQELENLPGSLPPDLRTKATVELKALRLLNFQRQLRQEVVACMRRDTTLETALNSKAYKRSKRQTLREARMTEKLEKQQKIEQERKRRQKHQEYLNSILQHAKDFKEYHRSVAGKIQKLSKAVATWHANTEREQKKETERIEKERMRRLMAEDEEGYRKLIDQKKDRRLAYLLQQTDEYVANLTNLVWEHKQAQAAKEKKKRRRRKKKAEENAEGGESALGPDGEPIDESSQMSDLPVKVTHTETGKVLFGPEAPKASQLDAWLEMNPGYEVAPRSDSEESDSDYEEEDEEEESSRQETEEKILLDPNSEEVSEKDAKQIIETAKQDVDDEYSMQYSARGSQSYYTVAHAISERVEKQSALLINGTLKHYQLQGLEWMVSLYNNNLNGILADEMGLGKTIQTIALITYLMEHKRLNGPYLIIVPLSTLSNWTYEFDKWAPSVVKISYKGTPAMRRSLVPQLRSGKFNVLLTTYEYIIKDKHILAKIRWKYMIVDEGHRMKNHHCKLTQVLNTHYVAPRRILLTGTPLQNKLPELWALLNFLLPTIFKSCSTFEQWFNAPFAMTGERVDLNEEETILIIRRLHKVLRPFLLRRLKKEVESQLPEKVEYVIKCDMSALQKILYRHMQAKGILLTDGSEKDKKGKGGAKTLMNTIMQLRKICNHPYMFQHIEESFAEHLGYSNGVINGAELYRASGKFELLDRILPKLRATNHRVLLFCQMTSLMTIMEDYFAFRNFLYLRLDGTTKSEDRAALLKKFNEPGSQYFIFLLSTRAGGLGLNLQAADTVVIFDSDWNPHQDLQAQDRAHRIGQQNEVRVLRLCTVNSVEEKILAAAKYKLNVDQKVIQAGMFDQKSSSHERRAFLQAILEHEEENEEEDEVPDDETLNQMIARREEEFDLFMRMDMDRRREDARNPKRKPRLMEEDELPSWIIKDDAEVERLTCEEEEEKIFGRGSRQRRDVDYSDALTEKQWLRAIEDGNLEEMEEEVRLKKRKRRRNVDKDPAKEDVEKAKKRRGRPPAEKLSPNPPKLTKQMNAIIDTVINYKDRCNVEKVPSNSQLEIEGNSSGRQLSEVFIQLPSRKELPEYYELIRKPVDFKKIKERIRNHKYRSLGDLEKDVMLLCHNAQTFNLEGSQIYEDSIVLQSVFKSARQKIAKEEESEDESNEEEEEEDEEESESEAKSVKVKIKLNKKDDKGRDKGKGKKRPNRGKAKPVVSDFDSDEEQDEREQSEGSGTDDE

[6] = molecular target: T1, Bromodomain-containing protein 4; test: Binding affinity to human partial length BRD4 bromodomain 1 long isoform (N44 to E168 residues) expressed in bacterial expression system by BROMOscan assay; in short: as §1
[7] = molecular target: T1, Bromodomain-containing protein 4; test: Inhibition of biotinylated histone H4 peptide binding to BRD4 bromodomain 1 (44 to 168 residues) (unknown origin) after 60 mins by Alphascreen method
[8] = molecular target: T1, Bromodomain-containing protein 4; test: Binding affinity to human partial length BRD4 bromodomain 2 long isoform (K333 to E460 residues) expressed in bacterial expression system by BROMOscan assay; in short: as §1
Homo sapiens [9] = species: Homo sapiens; test: Selectivity index, ratio of Kd for human full length p38-alpha (M1 to S360 residues) expressed in bacterial cells to Kd for human partial length BRD4 bromodomain 2 long isoform (K333 to E460 residues) expressed in bacterial cells; format: cell-based
Homo sapiens [10] = species: Homo sapiens; test: Selectivity ratio of compound effect on human full length p38-alpha (M1 to S360 residues) expressed in bacterial cells over compound effect on human partial length BRD4 bromodomain 1 long isoform (N44 to E168 residues) expressed in bacterial cells; format: cell-based

Row | SMILES | IC50 [1] [µM] | EC50 (MM1.S) [µM] | Kd [4] [µM] | further results
1 | Cc1cc(C)cc(Oc2nccc(-c3c(C4CCCC4)nnn3C3CCNCC3)n2)c1 | > 100 | – | – | –
2 | Cc1cc(C)cc(Oc2nccc(-c3c(C)nnn3C3CCNCC3)n2)c1 | 11 | 6.6 | – | inhibition [2]: Active
3 | Cc1cc(C)cc(Oc2nccc(-c3c(C(C)C)nnn3C3CCN(C(=N)N)CC3)n2)c1 | > 100 | – | – | –
4 | Cc1cc(C)cc(Oc2cccc(-c3c(C)nnn3C3CCN(C(=N)N)CC3)n2)c1 | – | > 50 | > 200 | Kd (CREB-binding protein): > 100 µM; Ratio (Homo sapiens [3]): > 100; Kd [5]: > 100 µM; Kd [6]: 1.1 µM; IC50 [7]: 1.7 µM; Kd [8]: 0.94 µM; Ratio (Homo sapiens [9]): > 100
5 | Cc1cc(C)cc(Oc2nccc(-c3c(-c4ccc(F)cc4)nnn3C3CCNCC3)n2)c1 | > 100 | – | 0.12 | IC50 [7]: 27 µM
6 | Cc1cc(C)cc(Oc2nccc(-c3c(C4CCCCC4)nnn3C3CCNCC3)n2)c1 | > 100 | – | – | –
7 | Cc1cc(C)cc(Oc2nccc(-c3c(C)nnn3C3CCN(C(=N)N)CC3)n2)c1 | – | > 50 | – | –
8 | Cc1cc(C)cc(Nc2cccc(-c3c(C)nnn3C3CCNCC3)n2)c1 | 3.9 | 6.3 | – | inhibition [2]: Active
9 | Cc1cc(C)cc(Oc2cccc(-c3c(-c4ccc(F)cc4)nnn3C3CCNCC3)n2)c1 | – | – | 5 | –
10 | Cc1cc(C)cc(Nc2cccc(-c3c(-c4ccc(F)cc4)nnn3C3CCNCC3)n2)c1 | – | – | 6.5 | –
11 | Cc1cc(C)cc(Oc2nccc(-c3c(C(C)(C)C)nnn3C3CCNCC3)n2)c1 | > 100 | – | – | –
12 | Cc1cc(C)cc(Nc2cccc(-c3c(C)nnn3C3CCN(C(=N)N)CC3)n2)c1 | – | > 50 | > 25 | Kd (CREB-binding protein): 78 µM; Kd [5]: > 100 µM; Kd [6]: 1.2 µM; Kd [8]: 2.1 µM
13 | CCCc1nnn(C2CCN(C(=N)N)CC2)c1-c1ccnc(Oc2cc(C)cc(C)c2)n1 | > 100 | – | – | –
14 | Cc1cc(C)cc(Oc2cncc(-c3c(C)nnn3C3CCN(C(=N)N)CC3)c2)c1 | > 100 | – | – | –
15 | Cc1cc(C)cc(Oc2cccc(-c3c(C)nnn3C3CCNCC3)n2)c1 | – | 2.9 | – | –
16 | Cc1cc(C)cc(Nc2nccc(-c3c(-c4ccc(F)cc4)nnn3C3CCNCC3)n2)c1 | – | – | 0.0022 | Selectivity ratio (Homo sapiens [10]): > 10000
